From ChEMBL document CHEMBL1142637, “New caryophyllene derivatives from Betula litwinowii” (2000)
≈ marks a conversion by molar mass, not a printed value.

What was measured:
Assay type in all cases: functional
Akanthomyces muscarius = experiment: Antifungal activity against Cephalosporium ophidicola at 200 ug/mL after 7 to 10 days by agar tube dilution technique
Procedure, shortened: (§1)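 Agar tube dilution against plant pathogenic fungi. Compound in DMSO was mixed into molten SDA to a final 200 μg/mL and solidified as slants at room temperature. Slants were inoculated with 4×4 mm plugs cut from 1-week cultures and incubated 7–10 days at 29 °C. Linear growth (mm) was measured, and % inhibition was calculated against a DMSO-only medium control. Ketoconazole served as the reference drug.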

Ceratobasidium cereale = experiment: Antifungal activity against Rhizoctonia cerealis at 200 ug/mL after 7 to 10 days by agar tube dilution technique; procedure, shortened: as §1
Drechslera = experiment: Antifungal activity against Drechslera sorokinianse at 200 ug/mL after 7 to 10 days by agar tube dilution technique relative to ketoconazole; procedure, shortened: as §1
Fusarium solani = experiment: Antifungal activity against Fusarium solani at 200 ug/mL after 7 to 10 days by agar tube dilution technique relative to ketoconazole; procedure, shortened: as §1
Escherichia coli = experiment: Antibacterial activity against Escherichia coli after 24 hrs
Procedure, shortened: (§2)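 Broth microdilution MIC. Compound stock in DMSO, serially diluted 1000 to 0.97 μg/mL in sterile distilled water. Bacteria were freshly grown in double-strength Mueller-Hinton broth and adjusted to 108 CFU/mL. Equal volumes of dilution and suspension were mixed. Sterile water well served as growth control, and dilutions without organism as negative control. After 37 °C for 24 h, MIC was read as the first well without turbidity.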

Staphylococcus aureus = experiment: Antibacterial activity against Staphylococcus aureus after 24 hrs; procedure, shortened: as §2
Micrococcus luteus = experiment: Antibacterial activity against Micrococcus luteus after 24 hrs; procedure, shortened: as §2
Pseudomonas aeruginosa = experiment: Antibacterial activity against Pseudomonas aeruginosa after 24 hrs; procedure, shortened: as §2
Nakaseomyces glabratus = experiment: Antifungal activity against Candida glabrata after 24 hrs
Procedure, shortened: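 Broth microdilution: pure compound stock in DMSO, serially diluted from 1000 to 0.97 μg/mL in sterile distilled water. Each dilution was mixed with an equal volume of standardized C. glabrata suspension in yeast medium. Sterile water served as growth control, and dilutions without organism as negative control. After 24 h at 37 °C, MIC was read as the first well without turbidity.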

Bacillus cereus = experiment: Antibacterial activity against Bacillus cereus after 24 hrs; procedure, shortened: as §2

| SMILES | inhibition at 200 µg/mL (Akanthomyces muscarius) | inhibition at 200 µg/mL (Ceratobasidium cereale) | inhibition at 200 µg/mL (Drechslera) | inhibition at 200 µg/mL (Fusarium solani) | MIC (Escherichia coli) | MIC (Staphylococcus aureus) | MIC (Micrococcus luteus) | MIC (Pseudomonas aeruginosa) | MIC (Nakaseomyces glabratus) | MIC (Bacillus cereus) |
| --- | --- | --- | --- | --- | --- | --- | --- | --- | --- | --- |
| C=C1CCC[C@H](CO)CC[C@@H]2[C@@H]1CC2(C)C | 100% | 100% | 75% | 59% | 250 µg/mL (≈ 1120 µM) | 250 µg/mL (≈ 1120 µM) | 250 µg/mL (≈ 1120 µM) | 250 µg/mL (≈ 1120 µM) | 125 µg/mL (≈ 562 µM) | 125 µg/mL (≈ 562 µM) |
| O=C(N[C@H](CO)[C@H](O)c1ccc([N+](=O)[O-])cc1)C(Cl)Cl [CHLORAMPHENICOL] | – | – | – | – | 250 µg/mL (≈ 774 µM) | 7.81 µg/mL (≈ 24.2 µM) | 125 µg/mL (≈ 387 µM) | 62.5 µg/mL (≈ 193 µM) | – | 125 µg/mL (≈ 387 µM) |
| CC(=O)N1CCN(c2ccc(OCC3COC(Cn4ccnc4)(c4ccc(Cl)cc4Cl)O3)cc2)CC1 (stereo unspecified) [KETOCONAZOLE] | – | – | – | – | – | – | – | – | 62.5 µg/mL (≈ 118 µM) | – |
